Variants at the floor of the assay were thinned out.
B1: tRNA (parent)
chain: GUUCCGUUGGCGUAAUGGUAACGCGUCUCCCUCCUAAGGAGAAGACUGCGGGUUCGAGUCCCGUACGGAACG

Variants of: B1
Assay: yeast fitness relative to wild type (ratio to wild type); higher = fitter; tRNA-Arg(CCU), competitive growth, 37 C, YPD
Summary of the method: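 Gene amplicons from the start population and from each of six end populations were read by 100-nucleotide paired-end sequencing. Those end populations came from pooled Saccharomyces cerevisiae strains carrying tRNA-Arg(CCU) gene variants at the native locus, competed in YPD at 37°C for 24 hours. Fitness relative to wild type was worked out from changes in genotype frequencies. Genotypes needed ≥ 100 starting reads, and estimates < 0.5 were set to 0.5.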

| Variant | yeast fitness |
| --- | --- |
| A15G A37U C55U | 0.556 |
| A15C G23C A65G | ≤ 0.5 |
| A15G A21C C49U | ≤ 0.5 |
| A15G A37G A70C | 0.664 |
| A15C U35C | 0.578 |
| A15C C33U C61G | ≤ 0.5 |
| A15G A20U C29G A43G A70U | ≤ 0.5 |
| A15C U26G U28C A37G G41A C49G | 0.59 |
| A15C G44A | 0.707 |
| A15C G17A U35A | ≤ 0.5 |
| A15C C46U C66A | 0.55 |
| A15C U16C C31G A69U | ≤ 0.5 |
| A15C C22A G25C U28A A36U U54C A57C | ≤ 0.5 |
| A15C C30U A42U C49G | ≤ 0.5 |
| A15C A43G | 0.689 |
| A15C A43U | 0.653 |
| A15C C29G G44C A45U U47A A70C | ≤ 0.5 |
| A15C A21U A36C C49U A69U | ≤ 0.5 |
| A15C U16C C27U C31G A69C | ≤ 0.5 |
| A15C G56A C61U | 0.614 |
| A15C C27U G39C C49G A69C | ≤ 0.5 |
| A15C G23C C31A | ≤ 0.5 |
| A15C C31G C33G | ≤ 0.5 |
| A15C U16C A37C A43C | ≤ 0.5 |

| Variant | yeast fitness |
| --- | --- |
| A15C A43G C46A A70C | ≤ 0.5 |
| A15C G23C G41A | ≤ 0.5 |
| A15C U32C C62U | 0.54 |
| A15G A20G C27A A40G A45C | 0.503 |
| A15G A37U C61A | ≤ 0.5 |
| A15G A21U A45G C62G | 0.506 |
| A15G A43C | 0.847 |
| A15G A43U | 0.925 |
| A15C U28C | 0.737 |
| A15C C30G A37C | ≤ 0.5 |
| A15C G68A | 0.76 |
| A15C U28C C61G | ≤ 0.5 |
| A15C U28A C30U C34G A43U | ≤ 0.5 |
| A15G A21C C33G A43U | 0.57 |
| A15C U28A G39A A65G | ≤ 0.5 |
| A15C C33U | 0.572 |
| A15C C33G | 0.505 |
| A15C G17A U28A A65U | 0.752 |
| A15C U53A | 0.578 |
| A15C C31U C55G | ≤ 0.5 |
| A15C C27U | 0.724 |
| A15G A36C C46A A65G | ≤ 0.5 |
| A15G A20U A45U U64C | 0.593 |
| A15C C33G G38C C62A | 0.551 |

| Variant | yeast fitness |
| --- | --- |
| A15C G41C A45C C62U | ≤ 0.5 |
| A15C C27U G58C | 0.599 |
| A15G A20G C27U | 0.732 |
| A15C G17C C22G C24A C31A G67C | 0.752 |
| A15C G23A C24G C46G C55G | ≤ 0.5 |
| A15C U19A C24G C34G C46U U54C C61A A70U | ≤ 0.5 |
| A15G A40U A45G | 0.585 |
| A15C C33G C60U C62U | ≤ 0.5 |
| A15C G44A G67A | ≤ 0.5 |
| A15G A20U C22U G38C | ≤ 0.5 |
| A15C G17A A65G | 0.576 |
| A15C C30A A57G A69C | ≤ 0.5 |
| A15C G38A | 0.581 |
| A15G A37C C46U C49U | ≤ 0.5 |
| A15G A20U G48A | 0.66 |
| A15C C46U C61U G67A | ≤ 0.5 |
| A15G A42G | 0.929 |
| A15C G48A C49U U64G C66U | ≤ 0.5 |
| A15C C49A | 0.637 |
| A15C U19C | 1.03 |
| A15C A42C G48A G50C | 0.587 |
| A15G A36U C61U A65U | ≤ 0.5 |
| A15C G41C C49U G68C | ≤ 0.5 |
| A15C A69U | 0.892 |

| Variant | yeast fitness |
| --- | --- |
| A15C A69C | 0.672 |
| A15C A37C G41C C66A | 0.589 |
| A15C G39A G56A | ≤ 0.5 |
| A15C C27A C33U C34A C61U | 0.509 |
| A15C G41C U59G A70G | ≤ 0.5 |
| A15C U32C A36C A45C C60U | ≤ 0.5 |
| A15G A20C U54A C62U | ≤ 0.5 |
| A15C C31G U32A C33U C34G | ≤ 0.5 |
| A15C U26A C31G U32A | ≤ 0.5 |
| A15C C49A G68C | ≤ 0.5 |
| A15C C46G A65G C66U | ≤ 0.5 |
| A15G A21G C55G | ≤ 0.5 |
| A15G A43C G67U A70U | ≤ 0.5 |
| A15C C34G C49G U54C C66G G68C | ≤ 0.5 |
| A15C U54A C61U A70U | 0.645 |
| A15C C29U C31U | ≤ 0.5 |
| A15C C34G | 0.59 |
| A15C C31A | 0.561 |
| A15C C31U | 0.742 |
| A15C G17C A45U | ≤ 0.5 |
| A15C C33A C34U A36C | 0.604 |
| A15G A36G G41A G52A | ≤ 0.5 |
| A15C A42C G48A G50C A65G | 0.561 |
| A15C U16A A21G U26A C30U C61A | 0.692 |

| Variant | yeast fitness |
| --- | --- |
| A15G A20G C49A C62U | 0.567 |
| A15C G48C | 0.69 |
| A15C A65U G67U | ≤ 0.5 |
| A15C C30A A40G C49G U54A C55A A65G A70U | ≤ 0.5 |
| A15C C46G G50C C61A | 0.636 |
| A15G A21C C24G A40U C49U | ≤ 0.5 |
| A15C C24G A45G C55U | ≤ 0.5 |
| A15C G17C C31A U32C G44C | ≤ 0.5 |
| A15C U28A C34G A37G A43U | ≤ 0.5 |
| A15C G50C U53A C66A | ≤ 0.5 |
| A15C U19A C24G G63A | ≤ 0.5 |
| A15C A42C | 0.646 |
| A15G A40U G48C C60G | ≤ 0.5 |
| A15C C27G C49G | 0.551 |
| A15C U26G U28C U32C A37G G41A C49G | ≤ 0.5 |
| A15C G25C | 0.709 |
| A15C C34G C46A C61U C66G | ≤ 0.5 |
| A15G A42C C49A C62U A69C | ≤ 0.5 |
| A15C A21G C27G | ≤ 0.5 |
| A15C G48C C66U G67C | ≤ 0.5 |
| A15C G18C A42C G51C A65C | ≤ 0.5 |
| A15C A37G | 0.614 |
| A15C A37C | 0.639 |
| A15C A36C G39C | ≤ 0.5 |

| Variant | yeast fitness |
| --- | --- |
| A15C A40C A70U | ≤ 0.5 |
| A15C C30A A42C C55U | ≤ 0.5 |
| A15C A21U | 0.546 |
| A15C C22G U32C G41A | ≤ 0.5 |
| A15G A37G C66U G67A | ≤ 0.5 |
| A15C A65U | 0.841 |
| A15C A65C | 0.713 |
| A15C A45C G48A | 0.638 |
| A15G A43G U53G G63A | ≤ 0.5 |
| A15C U16A C31G C34U A65U C66G | ≤ 0.5 |
| A15C U16G A21C C24A U32A A45C | ≤ 0.5 |
| A15C C31U A45U G51C | ≤ 0.5 |
| A15C C31G A40U G51A | ≤ 0.5 |
| A15C C55A A65C | ≤ 0.5 |
| A15C U16A G56C A57C C60U | ≤ 0.5 |
| A15C C27G C30U C46A A70U | ≤ 0.5 |
| A15C C22U A42U U47A | 0.511 |
| A15C G39A | 0.664 |
| A15C G39C | 0.638 |
| A15C G58A G68A A70C | ≤ 0.5 |
| A15C U54C C66G | ≤ 0.5 |
| A15G A43U C46A | 0.671 |
| A15C G18A U19G | ≤ 0.5 |
| A15C A36C G38C C55U C66U | ≤ 0.5 |

| Variant | yeast fitness |
| --- | --- |
| A15C C31G C49U | 0.638 |
| A15C U26C G67U A69G | ≤ 0.5 |
| A15C C24U A45G G52A | ≤ 0.5 |
| A15C G52A A70U | ≤ 0.5 |
| A15C A36U U64A | ≤ 0.5 |
| A15C G25C G52A A57C C60G | ≤ 0.5 |
| A15G A20G C27U C33U A37U G38C C60U C62A G63U | 0.684 |
| A15C C24U A42C | 0.62 |
| A15C A21U C24A C33A C61U | ≤ 0.5 |
| A15C G17A C55G | ≤ 0.5 |
| A15C U28C G48C G50U | ≤ 0.5 |
| A15C C24A U59C C62U | ≤ 0.5 |
| A15C U47A G68U | 0.57 |
| A15C C60A C62U | ≤ 0.5 |
| A15C A21G G23A C27U | ≤ 0.5 |
| A15C U59C | 0.741 |
| A15C C24A U32A C55U | ≤ 0.5 |
| A15G A45C | 0.796 |
| A15G A45G | 0.853 |
| A15C U28C A43U | ≤ 0.5 |
| A15C C24A C46A A57C A69U | ≤ 0.5 |
| A15C A43G C46A | 0.526 |
| A15C U19C A37C G51A | ≤ 0.5 |
